One data set has as its target T1, Cannabinoid receptor 2 (Homo sapiens, UniProt P34972). Description: Agonist activity at human CB2 receptor expressed in CHO cells co-expressing Galpha16 assessed as increase in calcium mobilization at 10 uM measured at 1 sec interval for 90 secs by calcium-5 dye based FLIPR assay relative to CP55,940. It is filed as functional, cell-based.
Settings: not given
T1 sequence (P34972 whole entry): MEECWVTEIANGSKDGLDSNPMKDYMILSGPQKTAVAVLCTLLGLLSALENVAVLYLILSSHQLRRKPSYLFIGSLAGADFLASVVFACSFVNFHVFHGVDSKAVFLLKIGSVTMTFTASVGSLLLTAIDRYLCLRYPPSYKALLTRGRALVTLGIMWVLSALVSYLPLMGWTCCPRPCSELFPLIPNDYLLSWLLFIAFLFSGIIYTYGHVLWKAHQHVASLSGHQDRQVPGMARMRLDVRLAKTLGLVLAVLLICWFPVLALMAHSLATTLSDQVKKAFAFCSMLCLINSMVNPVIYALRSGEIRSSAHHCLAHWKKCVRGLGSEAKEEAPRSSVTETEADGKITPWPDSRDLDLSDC
T2 sequence (P21554 whole entry): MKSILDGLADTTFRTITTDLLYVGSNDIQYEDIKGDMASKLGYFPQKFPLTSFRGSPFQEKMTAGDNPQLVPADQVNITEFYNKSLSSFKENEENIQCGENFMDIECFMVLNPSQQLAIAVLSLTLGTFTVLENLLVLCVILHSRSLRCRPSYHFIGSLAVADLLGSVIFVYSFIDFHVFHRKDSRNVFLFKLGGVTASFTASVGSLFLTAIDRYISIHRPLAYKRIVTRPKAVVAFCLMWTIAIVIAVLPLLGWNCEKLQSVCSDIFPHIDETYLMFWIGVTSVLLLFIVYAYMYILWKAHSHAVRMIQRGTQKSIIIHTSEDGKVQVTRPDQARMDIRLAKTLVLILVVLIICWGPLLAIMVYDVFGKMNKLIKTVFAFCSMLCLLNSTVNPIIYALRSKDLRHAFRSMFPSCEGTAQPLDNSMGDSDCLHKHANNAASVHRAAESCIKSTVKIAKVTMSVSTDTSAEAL
By Emax is commonly meant the size of the effect at its maximum, as opposed to the concentration needed. As to `O=C(Nc1ccc(Cl)cc1)Nc1ccc(-c2ccccc2Cl)s1`, the maximal response (Emax) was under 10%.
The same measure, in the same setting: for `O=C(Nc1ccc(Cl)cc1)Nc1ccc(-c2cccc(Cl)c2)s1` the value was under 10%.
Still for that read-out and setting: for `O=C(Nc1ccc(Cl)cc1)Nc1ccc(-c2cc(Cl)cc(Cl)c2)s1` the value was under 10%; for `CS(=O)(=O)c1cccc(-c2ccc(NC(=O)Nc3ccc(Cl)cc3)s2)c1`, under 10%.
With `Cc1cccc(-c2ccc(NC(=O)Nc3ccc(Cl)cc3)s2)c1`, the Emax is under 10%.
Still for that read-out and setting: for `O=C(Nc1ccc(Cl)cc1)Nc1ccc(-c2ccc(F)cc2F)s1` the value was under 10%; for `O=C(Nc1ccc(Cl)cc1)Nc1ccc(-c2cccc(F)c2)s1`, under 10%.
Still for that read-out and setting: for `CC(=O)c1cccc(-c2ccc(NC(=O)Nc3ccc(Cl)cc3)s2)c1` the value was under 10%; for `COc1ccc(-c2ccc(NC(=O)Nc3ccc(Cl)cc3)s2)cc1`, under 10%.
Same read-out and setting: under `O=C(Nc1ccc(Cl)cc1)Nc1ccc(-c2ccncc2)s1` stands under 10%; under `O=C(Nc1ccc(Cl)cc1)Nc1ccc(-c2ccc(Cl)cc2)s1`, under 10%; under `O=C(Nc1ccc(Cl)cc1)Nc1ccc(-c2cccnc2)s1`, under 10%.
`CN(C)c1cccc(-c2ccc(NC(=O)Nc3ccc(Cl)cc3)s2)c1`: the Emax was under 10%.
On the same count and under the same terms, for `O=C(Nc1ccc(Cl)cc1)Nc1ccc(-c2ccc(F)cc2)s1` the value was under 10%.

A further data set has as its target T2, Cannabinoid receptor 1 (Homo sapiens, UniProt P21554). Description: Inverse agonist activity at human CB1 receptor expressed in HEK293 cell membranes assessed as suppression of [35S]GTPgammaS binding at 10 uM incubated for 60 mins by scintillation counting method. The settings on record: hek293, 1 h. In a few lines:
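Inverse agonism on human CB1-HEK293 membranes: compounds were incubated 60 min with 0.1 nM [35S]GTPγS and 30 µM GDP, with no CP55,940 present. Buffer was Tris/MgCl2/EGTA pH 7.4 with 0.5% BSA, at 30 °C. Binding was read by filtration and scintillation counting and normalized to basal (vehicle = 0%).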
In general terms: GTPγS resists hydrolysis and so accumulates on activated G proteins.
As to `O=C(Nc1ccc(Cl)cc1)Nc1ccc(-c2ccccc2Cl)s1`, the “inhibition (INH)” value is “Active”.
Take `O=C(Nc1ccc(Cl)cc1)Nc1ccc(-c2cccc(Cl)c2)s1`: the “inhibition (INH)” value is reported as “Active”.
On the same count and under the same terms, under `O=C(Nc1ccc(Cl)cc1)Nc1ccc(-c2cc(Cl)cc(Cl)c2)s1` stands “Active”; under `CS(=O)(=O)c1cccc(-c2ccc(NC(=O)Nc3ccc(Cl)cc3)s2)c1`, “Active”.
Same read-out and setting: under `Cc1cccc(-c2ccc(NC(=O)Nc3ccc(Cl)cc3)s2)c1` stands “Active”; under `O=C(Nc1ccc(Cl)cc1)Nc1ccc(-c2ccc(F)cc2F)s1`, “Active”.
The same measure, in the same setting: for `O=C(Nc1ccc(Cl)cc1)Nc1ccc(-c2cccc(F)c2)s1` the value was “Active”.
In the case of `CC(=O)c1cccc(-c2ccc(NC(=O)Nc3ccc(Cl)cc3)s2)c1`, the “inhibition (INH)” value is recorded as “Active”.
As for `COc1ccc(-c2ccc(NC(=O)Nc3ccc(Cl)cc3)s2)cc1`, the “inhibition (INH)” value is listed as “Active”.
With `O=C(Nc1ccc(Cl)cc1)Nc1ccc(-c2ccncc2)s1`, the “inhibition (INH)” value is on record as “Active”.
Still for that read-out and setting: under `O=C(Nc1ccc(Cl)cc1)Nc1ccc(-c2ccc(Cl)cc2)s1` stands “Active”; under `O=C(Nc1ccc(Cl)cc1)Nc1ccc(-c2cccnc2)s1`, “Active”; under `CN(C)c1cccc(-c2ccc(NC(=O)Nc3ccc(Cl)cc3)s2)c1`, “Active”.
Same read-out and setting: for `O=C(Nc1ccc(Cl)cc1)Nc1ccc(-c2ccc(F)cc2)s1` the value was “Active”.

For another data set, the target named is T2, Cannabinoid receptor 1. Description: Allosteric modulator activity at human CB1 receptor expressed in HEK293 cell membranes assessed as suppression of 100 nM CP55,940-induced [35S]GTPgammaS binding incubated for 60 mins by scintillation counting method. It is filed as functional.
Settings: not given
Broadly, the IC50 is the midpoint of a concentration-inhibition curve. Turning to `O=C(Nc1ccc(Cl)cc1)Nc1ccc(-c2ccncc2)s1`, the IC50 came out at 0.263 µM.

The next data set deals with Cannabinoid receptor 1 (Mus musculus, UniProt P47746). Description: Allosteric modulator activity at CB1 receptor in mouse cerebellar membranes assessed as suppression of 1 uM CP55,940-induced [35S]GTPgammaS binding incubated for 60 mins by scintillation counting method. It is filed as functional, cell membranes, Cerebellum, Membrane.
Sequence of Cannabinoid receptor 1 (Mus musculus, UniProt P47746) (P47746 whole entry): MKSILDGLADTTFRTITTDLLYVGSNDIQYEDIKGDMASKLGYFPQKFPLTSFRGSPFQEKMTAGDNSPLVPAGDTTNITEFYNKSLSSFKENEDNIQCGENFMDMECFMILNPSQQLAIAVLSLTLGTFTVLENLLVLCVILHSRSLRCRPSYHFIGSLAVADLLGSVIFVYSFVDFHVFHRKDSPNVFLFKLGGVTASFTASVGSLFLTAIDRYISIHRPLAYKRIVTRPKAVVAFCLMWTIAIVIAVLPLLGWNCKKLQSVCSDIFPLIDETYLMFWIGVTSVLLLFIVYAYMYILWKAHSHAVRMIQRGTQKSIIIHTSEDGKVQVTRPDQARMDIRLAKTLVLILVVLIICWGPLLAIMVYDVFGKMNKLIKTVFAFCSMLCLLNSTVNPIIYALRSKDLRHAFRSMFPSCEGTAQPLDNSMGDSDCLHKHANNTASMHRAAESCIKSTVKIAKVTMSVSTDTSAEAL
Settings: not given
For `CN(C)c1cccc(-c2ccc(NC(=O)Nc3ccc(Cl)cc3)s2)c1`, the half-inhibitory concentration (IC50) was 2.57 µM.

System in another data set: not listed separately
Put plainly: Half life in rat liver microsomes. Format: ADME, Microsome. The settings on record: liver microsomes. The essentials: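 Rat liver microsomes (0.5 mg/mL protein) in 100 mM potassium phosphate pH 7.4 at 37 °C with 1 mM NADPH. Samples were taken at 0, 5, 15, 30 and 45 min, quenched with cold acetonitrile containing internal standards, and analysed by LC/MS/MS. Half-life and clearance were calculated; two independent experiments in duplicate.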
Background: Liver microsomes are vesicles of endoplasmic reticulum, rich in cytochrome P450 enzymes.
In general, half-life refers to the time needed for the level to fall by half in the phase considered. In turn, `O=C(Nc1ccc(Cl)cc1)Nc1cccc(-c2ccc(F)cc2)c1` registered a half-life of over 5 h.

The next data set concerns the target T2, Cannabinoid receptor 1. Description: Displacement of [3H]CP55,940 from human CB1 receptor.
Settings: not given
The Kd is the concentration at which binding is half-saturated. Low readings indicate tighter binding, high ones weaker binding. On to `O=C(Nc1ccc(Cl)cc1)Nc1cccc(-c2ccc[nH]2)c1`, for which the dissociation constant (Kd) was 0.0014 µM.

Another data set has as its target T1, Cannabinoid receptor 2. Put plainly: Antagonist activity at human CB2 receptor expressed in CHO cells co-expressing Galpha16 assessed as inhibition of EC80 CP55,940-induced calcium mobilization preincubated for 15 mins followed by […] addition measured at 1 sec interval for 90 secs by calcium-5 dye based FLIPR assay. Format: functional, cell-based.
Settings: not given
In a few lines:
(§1)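 CB2 antagonist mode in stable human CB2-CHO-RD-HGA16 cells. Cells were dye-loaded, then pretreated with compound for 15 min at 37 °C. CP55,940 was added at its EC80 at the 10 s point, and calcium fluorescence was recorded every 1 s over 90 s.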
Turning to `O=C(Nc1ccc(Cl)cc1)Nc1ccc(-c2ccccc2Cl)s1`, the IC50 was over 10 µM.
The same measure, in the same setting: for `O=C(Nc1ccc(Cl)cc1)Nc1ccc(-c2cccc(Cl)c2)s1` the value was over 10 µM.
Same read-out and setting: for `O=C(Nc1ccc(Cl)cc1)Nc1ccc(-c2cc(Cl)cc(Cl)c2)s1` the value was over 10 µM.
Same read-out and setting: for `CS(=O)(=O)c1cccc(-c2ccc(NC(=O)Nc3ccc(Cl)cc3)s2)c1` the value was over 10 µM.
As for `Cc1cccc(-c2ccc(NC(=O)Nc3ccc(Cl)cc3)s2)c1`, the IC50 is over 10 µM.
For `O=C(Nc1ccc(Cl)cc1)Nc1ccc(-c2ccc(F)cc2F)s1`, the half-inhibitory concentration (IC50) was over 10 µM.
Still for that read-out and setting: for `O=C(Nc1ccc(Cl)cc1)Nc1ccc(-c2cccc(F)c2)s1` the value was over 10 µM; for `CC(=O)c1cccc(-c2ccc(NC(=O)Nc3ccc(Cl)cc3)s2)c1`, over 10 µM.
On the same count and under the same terms, for `COc1ccc(-c2ccc(NC(=O)Nc3ccc(Cl)cc3)s2)cc1` the value was over 10 µM; for `O=C(Nc1ccc(Cl)cc1)Nc1ccc(-c2ccncc2)s1`, over 10 µM.
Still for that read-out and setting: under `O=C(Nc1ccc(Cl)cc1)Nc1ccc(-c2ccc(Cl)cc2)s1` stands over 10 µM.
In the case of `O=C(Nc1ccc(Cl)cc1)Nc1ccc(-c2cccnc2)s1`, the concentration for half-maximal inhibition (IC50) is over 10 µM.
For `CN(C)c1cccc(-c2ccc(NC(=O)Nc3ccc(Cl)cc3)s2)c1`, the half-maximal inhibitory concentration (IC50) is over 10 µM.
Turning to `O=C(Nc1ccc(Cl)cc1)Nc1ccc(-c2ccc(F)cc2)s1`, the IC50 was over 10 µM.

A further data set deals with T1, Cannabinoid receptor 2. Put plainly: Antagonist activity at human CB2 receptor expressed in CHO cells co-expressing Galpha16 assessed as inhibition of EC80 CP55,940-induced calcium mobilization at 10 uM preincubated for 15 mins followed by […] addition measured at 1 sec interval for 90 secs by calcium-5 dye based FLIPR assay relative to CP55,940. Format: functional, cell-based.
Settings: not given
The essentials:
as §1
Background: A change in cytosolic calcium serves as a functional read-out for many receptors and channels.
One may read the inhibition as the percentage by which the read-out fell short of the control. Turning to `O=C(Nc1ccc(Cl)cc1)Nc1ccc(-c2ccccc2Cl)s1`, the inhibition was under 50%.
Still for that read-out and setting: for `O=C(Nc1ccc(Cl)cc1)Nc1ccc(-c2cccc(Cl)c2)s1` the value was under 50%.
Still for that read-out and setting: under `O=C(Nc1ccc(Cl)cc1)Nc1ccc(-c2cc(Cl)cc(Cl)c2)s1` stands under 50%.
The same measure, in the same setting: under `CS(=O)(=O)c1cccc(-c2ccc(NC(=O)Nc3ccc(Cl)cc3)s2)c1` stands under 50%; under `Cc1cccc(-c2ccc(NC(=O)Nc3ccc(Cl)cc3)s2)c1`, under 50%; under `O=C(Nc1ccc(Cl)cc1)Nc1ccc(-c2ccc(F)cc2F)s1`, under 50%.
As for `O=C(Nc1ccc(Cl)cc1)Nc1ccc(-c2cccc(F)c2)s1`, the inhibition is under 50%.
Same read-out and setting: for `CC(=O)c1cccc(-c2ccc(NC(=O)Nc3ccc(Cl)cc3)s2)c1` the value was under 50%; for `COc1ccc(-c2ccc(NC(=O)Nc3ccc(Cl)cc3)s2)cc1`, under 50%.
`O=C(Nc1ccc(Cl)cc1)Nc1ccc(-c2ccncc2)s1`: the inhibition is under 50%.
Still for that read-out and setting: for `O=C(Nc1ccc(Cl)cc1)Nc1ccc(-c2ccc(Cl)cc2)s1` the value was under 50%.
On the same count and under the same terms, under `O=C(Nc1ccc(Cl)cc1)Nc1ccc(-c2cccnc2)s1` stands under 50%.
Same read-out and setting: under `CN(C)c1cccc(-c2ccc(NC(=O)Nc3ccc(Cl)cc3)s2)c1` stands under 50%.
`O=C(Nc1ccc(Cl)cc1)Nc1ccc(-c2ccc(F)cc2)s1`: the inhibition was under 50%.

(Values after ChEMBL document CHEMBL4414612, “Synthesis and Pharmacological Evaluation of 1-Phenyl-3-Thiophenylurea Derivatives as Cannabinoid Type-1 Receptor Allosteric Modulators” (J Med Chem, 2019).)
